Source: ChEMBL document CHEMBL1649165, “Activity profile in vitro of micafungin against Spanish clinical isolates of common and emerging species of yeasts and molds” (2009)
≈ marks a conversion by molar mass, not a printed value.

Assays:
Assay type in all cases: functional
[1] = system: Cryptococcus deneoformans; experiment: Antimicrobial activity against Cryptococcus neoformans var. neoformans by broth microdilution method
Outline: (§1)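 Clinical isolates of nonfermentative yeasts, tested by broth microdilution following EUCAST recommendations. The only change from that method was a minor modification to improve growth.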

Trichosporon domesticum = experiment: Antimicrobial activity against Trichosporon mycotoxinivorans by broth microdilution method; settings: Apiotrichum domesticum
Outline: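 Spanish human clinical isolates were tested as nonfermentative yeasts by broth microdilution. The method strictly followed the EUCAST recommendations, with a minor modification to improve growth, and the read-out was the MIC.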

Wickerhamomyces anomalus = experiment: Antimicrobial activity against Candida pelliculosa by broth microdilution method; settings: Hansenula anomala
Outline: (§2)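 Clinical isolates from human patients, tested by broth microdilution using the AFST-EUCAST reference procedure for fermentative yeasts. The MIC was read per that reference method.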

Trichosporon asahii = experiment: Antimicrobial activity against Trichosporon asahii by broth microdilution method
Outline: (§3)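 Nonfermentative yeast clinical isolates (Rhodotorula, Trichosporon) tested by broth microdilution. The EUCAST yeast recommendations were followed strictly, with one minor modification to improve growth. MIC was read as the endpoint.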

Candida albicans = experiment: Antimicrobial activity against Candida albicans by broth microdilution method; outline: as §2
Candida metapsilosis = experiment: Antimicrobial activity against Candida metapsilosis by broth microdilution method; settings: Lodderomyces metapsilosis; outline: as §2
Clavispora lusitaniae = experiment: Antimicrobial activity against Candida lusitaniae by broth microdilution method; outline: as §2
Candida tropicalis = experiment: Antimicrobial activity against Candida tropicalis by broth microdilution method; outline: as §2
Trichosporon dermatis = experiment: Antimicrobial activity against Trichosporon dermatis by broth microdilution method; settings: Cutaneotrichosporon dermatis; outline: as §3
[2] = system: Meyerozyma guilliermondii; experiment: Antimicrobial activity against Candida guilliermondii by broth microdilution method; outline: as §2
Trichosporon = experiment: Antimicrobial activity against Trichosporon spp. by broth microdilution method; outline: as §3
Kluyveromyces marxianus = experiment: Antimicrobial activity against Candida kefyr by broth microdilution method; outline: as §2
Trichosporon inkin = experiment: Antimicrobial activity against Trichosporon inkin by broth microdilution method; outline: as §3
Naganishia albida = experiment: Antimicrobial activity against Cryptococcus albidus by broth microdilution method; outline: as §1
[Candida] inconspicua = Antimicrobial activity against Candida inconspicua by broth microdilution method; settings: Pichia inconspicua; outline: as §2
Ustilago = experiment: Antimicrobial activity against Ustilago spp by broth microdilution method
[Candida] zeylanoides = Antimicrobial activity against Candida zeylanoides by broth microdilution method; settings: Dujonia zeylanoides; outline: as §2
Diutina rugosa = experiment: Antimicrobial activity against Candida rugosa by broth microdilution method; outline: as §2
Yarrowia lipolytica = experiment: Antimicrobial activity against Yarrowia lipolytica by broth microdilution method
Geotrichum candidum = experiment: Antimicrobial activity against Galactomyces geotrichum by broth microdilution method
Magnusiomyces capitatus = experiment: Antimicrobial activity against Dipodascus capitatus by broth microdilution method
Torulaspora delbrueckii = experiment: Antimicrobial activity against Candida coliculosa by broth microdilution method; outline: as §2
Trichosporon jirovecii = experiment: Antimicrobial activity against Trichosporon jirovecii by broth microdilution method; settings: Cutaneotrichosporon jirovecii; outline: as §3
Nakaseomyces glabratus = experiment: Antimicrobial activity against Candida glabrata by broth microdilution method; outline: as §2
[Candida] intermedia = Antimicrobial activity against Candida intermedia by broth microdilution method; settings: Sungouiella intermedia; outline: as §2
[3] = system: Kazachstania pintolopesii; experiment: Antimicrobial activity against Candida pintolopesii by broth microdilution method; settings: Arxiozyma pintolopesii; outline: as §2
Rhodotorula mucilaginosa = experiment: Antimicrobial activity against Rhodotorula mucilaginosa by broth microdilution method; outline: as §3
Pichia kudriavzevii = experiment: Antimicrobial activity against Candida krusei by broth microdilution method; outline: as §2
Pichia norvegensis = experiment: Antimicrobial activity against Candida norvegensis by broth microdilution method; outline: as §2
Candida parapsilosis = experiment: Antimicrobial activity against Candida parapsilosis by broth microdilution method; settings: Lodderomyces parapsilosis; outline: as §2
Debaryomyces hansenii = experiment: Antimicrobial activity against Candida famata by broth microdilution method; outline: as §2
Papiliotrema laurentii = experiment: Antimicrobial activity against Cryptococcus laurentii by broth microdilution method; outline: as §1
Rhodotorula glutinis = experiment: Antimicrobial activity against Rhodotorula glutinis by broth microdilution method; outline: as §3
Candida orthopsilosis = experiment: Antimicrobial activity against Candida orthopsilosis by broth microdilution method; settings: Lodderomyces orthopsilosis; outline: as §2
Saccharomyces cerevisiae = experiment: Antimicrobial activity against Saccharomyces cerevisiae by broth microdilution method
Trichosporon ovoides = experiment: Antimicrobial activity against Trichosporon ovoides by broth microdilution method; outline: as §3

OC(Cn1cncn1)(Cn1cncn1)c1ccc(F)cc1F [FLUCONAZOLE]
MIC50 [1]: 16 µg/mL (≈ 52.2 µM) | MIC90 [1]: > 64 µg/mL | MIC50 (Trichosporon domesticum): 16 µg/mL (≈ 52.2 µM) | MIC90 (Trichosporon domesticum): > 64 µg/mL | MIC50 (Wickerhamomyces anomalus): 8 µg/mL (≈ 26.1 µM) | MIC90 (Wickerhamomyces anomalus): > 64 µg/mL | MIC50 (Trichosporon asahii): 16 µg/mL (≈ 52.2 µM) | MIC90 (Trichosporon asahii): > 64 µg/mL | MIC50 (Candida albicans): 0.12 µg/mL (≈ 0.392 µM) | MIC90 (Candida albicans): 0.25 µg/mL (≈ 0.816 µM) | MIC50 (Candida metapsilosis): 8 µg/mL (≈ 26.1 µM) | MIC90 (Candida metapsilosis): > 64 µg/mL | MIC50 (Clavispora lusitaniae): 0.25 µg/mL (≈ 0.816 µM) | MIC90 (Clavispora lusitaniae): 1 µg/mL (≈ 3.27 µM) | MIC50 (Candida tropicalis): 0.25 µg/mL (≈ 0.816 µM) | MIC90 (Candida tropicalis): 2 µg/mL (≈ 6.53 µM) | MIC50 (Trichosporon dermatis): 16 µg/mL (≈ 52.2 µM) | MIC90 (Trichosporon dermatis): > 64 µg/mL | MIC50 [2]: 4 µg/mL (≈ 13.1 µM) | MIC90 [2]: > 64 µg/mL | MIC50 (Trichosporon): 16 µg/mL (≈ 52.2 µM) | MIC90 (Trichosporon): > 64 µg/mL | MIC50 (Kluyveromyces marxianus): 0.25 µg/mL (≈ 0.816 µM) | MIC90 (Kluyveromyces marxianus): 0.5 µg/mL (≈ 1.63 µM) | MIC50 (Trichosporon inkin): 4 µg/mL (≈ 13.1 µM) | MIC90 (Trichosporon inkin): 4 µg/mL (≈ 13.1 µM) | MIC50 (Naganishia albida): 16 µg/mL (≈ 52.2 µM) | MIC90 (Naganishia albida): > 64 µg/mL | MIC50 ([Candida] inconspicua): 8 µg/mL (≈ 26.1 µM) | MIC90 ([Candida] inconspicua): > 64 µg/mL | MIC50 (Ustilago): 16 µg/mL (≈ 52.2 µM) | MIC90 (Ustilago): > 64 µg/mL | MIC50 ([Candida] zeylanoides): 8 µg/mL (≈ 26.1 µM) | MIC90 ([Candida] zeylanoides): > 64 µg/mL | MIC50 (Diutina rugosa): 8 µg/mL (≈ 26.1 µM) | MIC90 (Diutina rugosa): > 64 µg/mL | MIC50 (Yarrowia lipolytica): 8 µg/mL (≈ 26.1 µM) | MIC90 (Yarrowia lipolytica): > 64 µg/mL | MIC50 (Geotrichum candidum): 64 µg/mL (≈ 209 µM) | MIC90 (Geotrichum candidum): > 64 µg/mL | MIC50 (Magnusiomyces capitatus): 16 µg/mL (≈ 52.2 µM) | MIC90 (Magnusiomyces capitatus): 32 µg/mL (≈ 104 µM) | MIC50 (Torulaspora delbrueckii): 8 µg/mL (≈ 26.1 µM) | MIC90 (Torulaspora delbrueckii): > 64 µg/mL | MIC50 (Trichosporon jirovecii): 16 µg/mL (≈ 52.2 µM) | MIC90 (Trichosporon jirovecii): > 64 µg/mL | MIC50 (Nakaseomyces glabratus): 4 µg/mL (≈ 13.1 µM) | MIC90 (Nakaseomyces glabratus): 32 µg/mL (≈ 104 µM) | MIC50 ([Candida] intermedia): 8 µg/mL (≈ 26.1 µM) | MIC90 ([Candida] intermedia): > 64 µg/mL | MIC50 [3]: 8 µg/mL (≈ 26.1 µM) | MIC90 [3]: > 64 µg/mL | MIC50 (Rhodotorula mucilaginosa): > 64 µg/mL | MIC90 (Rhodotorula mucilaginosa): > 64 µg/mL | MIC50 (Pichia kudriavzevii): 32 µg/mL (≈ 104 µM) | MIC90 (Pichia kudriavzevii): > 64 µg/mL | MIC50 (Pichia norvegensis): 8 µg/mL (≈ 26.1 µM) | MIC90 (Pichia norvegensis): > 64 µg/mL | MIC50 (Candida parapsilosis): 0.5 µg/mL (≈ 1.63 µM) | MIC90 (Candida parapsilosis): 1 µg/mL (≈ 3.27 µM) | MIC50 (Debaryomyces hansenii): 8 µg/mL (≈ 26.1 µM) | MIC90 (Debaryomyces hansenii): > 64 µg/mL | MIC50 (Papiliotrema laurentii): 16 µg/mL (≈ 52.2 µM) | MIC90 (Papiliotrema laurentii): > 64 µg/mL | MIC50 (Rhodotorula glutinis): 16 µg/mL (≈ 52.2 µM) | MIC90 (Rhodotorula glutinis): > 64 µg/mL | MIC50 (Candida orthopsilosis): 8 µg/mL (≈ 26.1 µM) | MIC90 (Candida orthopsilosis): > 64 µg/mL | MIC50 (Saccharomyces cerevisiae): 4 µg/mL (≈ 13.1 µM) | MIC90 (Saccharomyces cerevisiae): > 64 µg/mL | MIC50 (Trichosporon ovoides): 16 µg/mL (≈ 52.2 µM) | MIC90 (Trichosporon ovoides): > 64 µg/mL
